A short description of the data set: Toxicity liver stage against HepG2, at 10uM. It is filed as cell-based. More on the design: test concentration 10 uM, cell line HepG2-A16-CD81EGFP. Particulars: human, HepG2-A16-CD81EGFP cells; read-out: INHIBITION
The method in brief: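 Uninfected HepG2-A16-CD81EGFP cells, 3 × 10^3 per well, 1536-well, plated on prespotted compound at 10 μM final, parasite-free screening media added to match infected plates; puromycin 10 μM positive, DMSO 0.5% negative; run in parallel with 48 h PbLuc assay at 37 °C, 5% CO2; viability by CellTiter-Glo luminescence, normalized to controls.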
Turning to `COc1ccc(CN2CC[C@H](c3nc4cccc(C(N)=O)c4[nH]3)C2)cc1`, the cytotoxicity at 10 µM was 12.1%. Regarding `CC(C)C(=O)N1CCC2(CC1)[C@@H]1CN(C(=O)N(C)C)C[C@@H]1C(=O)N2C`, the cytotoxicity at 10 µM amounted to 1.76%. Consider `O=C(C1CCCCC1)N1C[C@@H]2CCNC[C@@H]21`, for which the cytotoxicity at 10 µM was 3.47%. Consider `COc1ccc(C[C@H]2CN(C(=O)c3cscn3)CC[C@@H]2OC)cc1`, for which the cytotoxicity at 10 µM worked out at 7.71%. In the case of `O=C(C1CCOC1)N1CCC2(CCNCC2)C1` (centres undefined) it was 7.62%; in that of `Cc1nc2n(n1)CC(NCc1nnc(C(C)(C)C)o1)CC2` (centres undefined), -5.23%.

For `CCc1nc(C(=O)N2CCOCC2CC(=O)c2ccccc2)c[nH]1` (centres undefined), the cytotoxicity at 10 µM is -0.613%. Turning to `CCOc1cc(CNCC2CN(C3CC3)CCO2)ccc1OC` (centres undefined), the cytotoxicity at 10 µM is -5.95%. Consider `CS(=O)(=O)CCCNC1(c2cccc(Cl)c2)CCCC1`, for which the cytotoxicity at 10 µM turned out to be 0.245%. As for `Cc1c(C(C)NC2CCOCC2)cnn1-c1ccc(F)cc1F` (centres undefined), the cytotoxicity at 10 µM was -8.87%.

Regarding `CN(C)CCNC(=O)c1ccc(OC2CCN(C3CCC3)CC2)c(Cl)c1`, the cytotoxicity at 10 µM was -5.89%.

For the molecule `COc1cccc(CC2(C(=O)O)CCN(c3nccs3)CC2)c1`, the cytotoxicity at 10 µM is -9.59%. In the case of `Cc1nc(CCNC(=O)C2CC(=O)N(C(C)C)C2)sc1C` (centres undefined), the cytotoxicity at 10 µM is -14%. On to `Cc1cccc(N2CCN(C(=O)C3CC4(CCNCC4)CN3)CC2)n1` (centres undefined), for which the cytotoxicity at 10 µM is -4.27%. In the case of `Cc1ccc(CN2CCN(CC3CC3)[C@@H]3CS(=O)(=O)C[C@@H]32)cc1C` it was 25.4%; in that of `COc1ccc(C2CC(=O)Nc3c2nc2n3CCCC2)cc1OC` (centres undefined), -8.41%; in that of `Cc1cc(C)nc(N2Cc3cnn(Cc4ccc(F)cc4)c3C2)n1`, 25.2%. Under `Cc1nc(C)n(C2CCCN(C(=O)COc3cccc(C#N)c3)C2)n1` (centres undefined) stands 1.08%. On to `Cc1cccc(-c2nc(C)nn2CC(=O)NC(C)C)c1`, for which the cytotoxicity at 10 µM was determined as 8.22%.

Consider `Cc1nc(CN2CCCC(NCc3csc(C(C)(C)C)n3)C2)no1` (centres undefined), for which the cytotoxicity at 10 µM came out at 0.238%. Consider `c1cnn(CC2CCCN2Cc2noc(C3CC3)n2)c1` (centres undefined), for which the cytotoxicity at 10 µM was determined as 1.46%.

With `CC(NC(=O)CCn1cccn1)c1ccc2c(c1)OCCO2` (centres undefined), the cytotoxicity at 10 µM was -7.79%.

For `CCn1cnnc1C1CCN(C(=O)c2cccc(OC)c2OC)CC1`, the cytotoxicity at 10 µM was -7.96%.

`Cc1nc2cc(O)nn2c(C)c1CCC(=O)NCCc1ccccc1`: the cytotoxicity at 10 µM is -6.65%. As to `Cc1cc(NC(=O)CN2CCCCC2Cn2nc(C)nc2C)on1` (centres undefined), the cytotoxicity at 10 µM was -2.19%. With `COc1cccc(CN(C)C(=O)NCc2c(C)cc(C)[nH]c2=O)c1`, the cytotoxicity at 10 µM is -7.98%. In the case of `Cc1ncsc1C(=O)NC1CCN(CC(N)=O)CC1` it was -3.54%; in that of `Cc1cccc(OCCNC(=O)CN2CCc3cncnc3C2)c1`, -6.65%. Take `Cc1cnc2c(S(=O)(=O)N(C)C3CCS(=O)(=O)C3)cccc2c1` (centres undefined): the cytotoxicity at 10 µM was -5.44%. In the case of `Cc1nc(C)n(CC2CN(Cc3nc4ccccc4n3C)CCO2)n1` (centres undefined), the cytotoxicity at 10 µM is -4.68%. Consider `O=C(O)c1cc(S(=O)(=O)Nc2cccc(F)c2F)cc2c1OCCO2`, for which the cytotoxicity at 10 µM was -3.65%.

With `Cc1cc(C(=O)N2CCCN(Cc3nccn3C)CC2)no1`, the cytotoxicity at 10 µM worked out at 0.47%. Under `CCc1nc(CN(C)C2CCN(CC(=O)N3CCOCC3)C2)no1` (centres undefined) stands -5.32%. As for `O=C(N1CCCC(n2cncn2)C1)C1(c2ccccc2F)CCCC1` (centres undefined), the cytotoxicity at 10 µM is -4.24%. As for `Cc1ccc(C(=O)NS(=O)(=O)c2cc(Cl)ccc2Cl)c(=O)[nH]1`, the cytotoxicity at 10 µM was -5.72%. As to `CCOc1ncccc1CNC(=O)Nc1ccc(N(C)C)nc1`, the cytotoxicity at 10 µM was -11.8%. On to `CCc1nc(C)c(C(=O)NCCN2CCN(C(C)=O)CC2)s1`, for which the cytotoxicity at 10 µM was -10.4%.

Regarding `O=C(C1CCC1)N1CCC2(CCCN2CC2CC2)CC1`, the cytotoxicity at 10 µM was -2.45%.

Turning to `CN1CCOCC12CCN(C(=O)C1CCC1)CC2`, the cytotoxicity at 10 µM was 0.64%.

The record behind these values is ChEMBL document CHEMBL4513216, “Probing the Open Global Health Chemical Diversity Library for Multistage-Active Starting Points for Next-Generation Antimalarials” (ACS Infect Dis, 2020).
